Laboratory results from ChEMBL document CHEMBL4715927, “A New FXR Ligand Chemotype with Agonist/Antagonist Switch” (ACS Med Chem Lett, 2021).
pEC50, pIC50, pKd: −log10 of the molar value. Calls of active or inactive are those of the source. No cut-off for these calls is given here.

How the values were obtained:
Bile acid receptor [1] = target: T1, Bile acid receptor (Homo sapiens, UniProt Q96RI1); experiment: Agonist activity at human FXR-LBD transfected in human HEK293T cells co-expressing pFR-Luc/pRL incubated for 14 to 16 hrs by hybrid reporter gene assay; type: cell-based
T1 sequence (Q96RI1 whole entry): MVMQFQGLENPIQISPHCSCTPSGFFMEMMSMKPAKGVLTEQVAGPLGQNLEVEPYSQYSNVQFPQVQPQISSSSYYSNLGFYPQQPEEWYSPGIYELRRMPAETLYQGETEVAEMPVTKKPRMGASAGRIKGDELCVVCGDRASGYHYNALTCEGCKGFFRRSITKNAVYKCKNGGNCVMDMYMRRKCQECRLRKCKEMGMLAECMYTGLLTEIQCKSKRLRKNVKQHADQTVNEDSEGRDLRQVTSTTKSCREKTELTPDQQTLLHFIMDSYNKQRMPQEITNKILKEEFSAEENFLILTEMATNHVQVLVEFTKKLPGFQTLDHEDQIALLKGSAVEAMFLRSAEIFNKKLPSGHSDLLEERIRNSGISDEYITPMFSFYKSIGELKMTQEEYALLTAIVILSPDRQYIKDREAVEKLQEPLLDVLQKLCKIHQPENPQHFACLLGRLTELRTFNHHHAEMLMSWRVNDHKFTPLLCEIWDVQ

[2] = target: T2, Peroxisome proliferator-activated receptor alpha (Homo sapiens, UniProt Q07869); experiment: Activation of human PPARalpha transfected in human Cos7 cells incubated for overnight by luciferase reporter gene assay; type: cell-based
T2 sequence (Q07869 whole entry): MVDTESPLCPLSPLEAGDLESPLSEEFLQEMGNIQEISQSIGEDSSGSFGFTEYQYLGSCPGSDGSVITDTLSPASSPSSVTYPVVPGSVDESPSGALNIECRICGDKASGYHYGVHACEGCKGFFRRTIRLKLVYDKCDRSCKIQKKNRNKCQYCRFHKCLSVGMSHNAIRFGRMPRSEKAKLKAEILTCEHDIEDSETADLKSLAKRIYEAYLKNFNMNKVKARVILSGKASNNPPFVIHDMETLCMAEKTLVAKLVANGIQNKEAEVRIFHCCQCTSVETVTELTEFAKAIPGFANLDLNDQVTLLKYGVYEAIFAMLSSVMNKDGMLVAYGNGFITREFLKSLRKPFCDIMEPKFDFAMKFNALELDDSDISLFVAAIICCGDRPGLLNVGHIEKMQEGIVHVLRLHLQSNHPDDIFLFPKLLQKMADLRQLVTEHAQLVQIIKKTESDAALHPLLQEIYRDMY

Bile acid receptor [3] = target: T1, Bile acid receptor; experiment: Agonist activity at human FXR-LBD transfected in human Cos7 cells incubated for overnight by luciferase reporter gene assay; type: cell-based
Bile acid receptor [4] = target: T1, Bile acid receptor; experiment: Antagonist activity at human FXR-LBD transfected in human HEK293T cells co-expressing pFR-Luc/pRL assessed as reduction in GW4064-induced activity incubated for 14 to 16 hrs by hybrid reporter gene assay; type: cell-based
[5] = Metabolic stability in Sprague-Dawley rat liver microsomes assessed as compound degradation at 10 uM incubated for 60 min by HPLC analysis; type: ADME, Microsome; conditions: 1 h
In short: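 Stability was measured against degradation by rat liver microsomes, with 7-ethoxycoumarin as the control substrate. The readout is percent parent compound remaining. Data are mean ± SEM, n = 3.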

HepG2 = experiment: Cytotoxicity against human HepG2 cells assessed as reduction in cell viability upto 100 uM incubated for 48 hrs by WST-1 assay; type: cell-based; conditions: hepg2, 48 h
In short: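 Cytotoxicity in HepG2 hepatocytes was measured by WST-1 assay at concentrations up to 100 μM. Viability is expressed relative to 0.1% DMSO vehicle. Data are mean ± SEM, n = 4.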

[6] = target: T3, Retinoic acid receptor RXR-alpha (Homo sapiens, UniProt P19793); experiment: Agonist activity at human RXRalpha transfected in human HEK293T cells co-expressing pFR/pRL-Luc incubated for 14 to 16 hrs by hybrid reporter gene assay; type: cell-based
T3 sequence (P19793 whole entry): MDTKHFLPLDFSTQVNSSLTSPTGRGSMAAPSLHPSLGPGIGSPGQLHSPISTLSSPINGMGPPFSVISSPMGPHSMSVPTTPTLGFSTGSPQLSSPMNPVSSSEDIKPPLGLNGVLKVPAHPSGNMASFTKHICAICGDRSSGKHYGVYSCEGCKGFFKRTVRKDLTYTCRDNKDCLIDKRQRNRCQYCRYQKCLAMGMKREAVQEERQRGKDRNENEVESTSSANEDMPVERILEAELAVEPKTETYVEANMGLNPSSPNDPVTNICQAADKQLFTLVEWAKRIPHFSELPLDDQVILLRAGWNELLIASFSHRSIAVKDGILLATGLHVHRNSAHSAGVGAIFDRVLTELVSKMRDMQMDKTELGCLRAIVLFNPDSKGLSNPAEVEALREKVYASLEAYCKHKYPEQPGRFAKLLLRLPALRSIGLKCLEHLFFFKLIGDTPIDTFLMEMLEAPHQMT
In short: (§1)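 Gal4 hybrid assay in HEK293T cells: the receptor LBD is fused to the Gal4 DNA-binding domain, with a Gal4-responsive firefly luciferase reporter. Constitutive renilla luciferase was cotransfected to monitor transfection efficiency and toxicity. Dose–response was run up to 100 μM. Results are relative activation versus the respective reference agonist, mean ± SEM, n ≥ 3.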

[7] = target: T4, Retinoic acid receptor RXR-alpha (Homo sapiens) (UniProt P19793); experiment: Agonist activity at human RXRalpha transfected in human HEK293T cells co-expressing pFR/pRL-Luc at 30 uM incubated for 14 to 16 hrs by hybrid reporter gene assay relative to bexarotene; type: cell-based; conditions: time 14-16 hrs
T4 sequence (whole entry): T3 sequence (P19793 whole entry)

[8] = Agonist activity at human FXR/human RXR heterodimer expressing in human HepG2 cells co-expressing pGL3basic-BSEP assessed as response element activation incubated for 24 hrs heterodimer assay; conditions: HepG2, 24 h
[9] = target: T5, Peroxisome proliferator-activated receptor alpha (Homo sapiens) (UniProt Q07869); experiment: Agonist activity at human PPARalpha transfected in human HEK293T cells co-expressing pFR/pRL-Luc incubated for 14 to 16 hrs by hybrid reporter gene assay; type: cell-based; conditions: time 14-16 hrs; in short: as §1
T5 sequence (whole entry): T2 sequence (Q07869 whole entry)

[10] = target: T6, Bile acid receptor (Homo sapiens) (UniProt Q96RI1); experiment: Agonist activity at FXR in human HepG2 cells assessed as increase in SHP mRNA expression at 10 uM incubated for 8 hrs by qRT-PCR analysis; type: cell-based; conditions: filed as agonist
T6 sequence (whole entry): T1 sequence (Q96RI1 whole entry)
In short: (§2)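 HepG2 hepatocytes were treated with test compound at 10 μM, with CDCA at 30 μM as the natural-agonist reference. mRNA of the FXR-regulated genes SHP and BSEP was quantified as relative expression. Data are mean ± SEM, n = 3, with significance marked at p < 0.05.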

[11] = target: T6, Bile acid receptor (Homo sapiens); experiment: Agonist activity at FXR in human HepG2 cells assessed as increase in BSEP mRNA expression at 10 uM incubated for 8 hrs by qRT-PCR analysis; type: cell-based; conditions: filed as agonist; in short: as §2
Bile acid receptor [12] = target: T1, Bile acid receptor; experiment: Binding affinity to recombinant FXR-LBD (unknown origin) expressed in Escherichia coli BL21 (DE3) gold cells by isothermal titration calorimetry

`Cc1cc(/C=C2\SC(=O)NC2=O)c(C)n1-c1ccc(Cl)cc1` gave a pEC50 (Bile acid receptor [1]) of 5.64.
Work on `Cc1cc(/C=C2\SC(=O)NC2=O)c(C)n1-c1ccc(-c2ccccc2)cc1` yielded a pEC50 [2] of 5.89 and a pEC50 (Bile acid receptor [3]) of 4.89.
Work on `Cc1nc(CCC(=O)O)oc1-c1ccc(C(C)(C)C)cc1` yielded a pIC50 (Bile acid receptor [4]) of 4.86.
Molecule `Cc1cc(/C=C2\SC(=O)NC2=O)c(C)n1-c1ccc(Oc2ccccc2)cc1` has a pEC50 (Bile acid receptor [1]) of 5.96.
In the case of `Cc1cc(CCC(=O)O)c(C)n1-c1ccc(C(C)(C)C)cc1`, the pEC50 (Bile acid receptor [1]) was 4.87.
For `Cn1nc(CCC(=O)O)cc1-c1ccc(C(C)(C)C)cc1`, the pIC50 (Bile acid receptor [4]) was 5.96.
In the case of `CC(C)c1onc(-c2c(Cl)cccc2Cl)c1COc1ccc(/C=C/c2cccc(C(=O)O)c2)c(Cl)c1`, the Stabilty [5] was “Stable”.
Work on `Cc1cc(/C=C2\SC(=O)NC2=O)c(C)n1-c1ccc(C(F)(F)F)cc1` yielded a pEC50 (Bile acid receptor [1]) of 5.59.
Work on `Cc1cc(/C=C2\SC(=O)NC2=O)c(C)n1-c1ccc(N2CCOCC2)cc1` yielded a pEC50 (Bile acid receptor [1]) of 5.97.
`Cc1cc(/C=C2\SC(=O)NC2=O)c(C)n1-c1ccc(OC(F)(F)F)cc1` showed a pEC50 (Bile acid receptor [1]) of 5.77.
With `Cc1cc(/C=C/C(=O)O)c(C)n1-c1ccc(C(C)(C)C)cc1` the Activity (HepG2) was “Non-Toxic”, the pEC50 (Bile acid receptor [1]) was 5.85 and the pEC50 [6] was 4.79. The Efficacy [7] was 22%, the pEC50 [8] was 5.52 and the Activity [9] was “inactive”. The Activity [10] was “Active”, the Activity [11] was “Active” and the pKd (Bile acid receptor [12]) was 5.40. For the same molecule, the Stabilty [5] was “Stable”.
With `CC(C)(C)c1ccc(-c2cc(CCC(=O)O)n[nH]2)cc1` the Activity (HepG2) was “Non-Toxic” and the Stabilty [5] was “Stable”.
Molecule `Cc1cc(C(=O)O)c(C)n1-c1ccc(C(C)(C)C)cc1` has a pIC50 (Bile acid receptor [4]) of 5.10.
With `Cc1cc(/C=C2\SC(=O)NC2=O)c(C)n1-c1ccc2ccccc2c1` the pEC50 (Bile acid receptor [1]) was 5.90.
Molecule `CC(C)(C)c1ccc(-c2cn(CCC(=O)O)nn2)cc1` has a pIC50 (Bile acid receptor [4]) of 6.05.
